What was measured:
Aminopeptidase N = Aminopeptidase N (Homo sapiens, UniProt P15144); test: Inhibition of catalytic activity of recombinant human AP-N transfected in human HEK-293 cells assessed as cleavage of substrate L-leucine-p-nitroanilide to L-leucine and p-nitroaniline measured every 5 mins for 10 to 50 mins by spectrophotometric analysis; format: cell-based, HEK293
[1] = Displacement of [3H]AL-11 from IRAP of CHO-K1 cell membrane after 30 mins by scintillation counting in presence of 30 mM EDTA and 600 uM 1,10-Phenantrone; format: cell membranes, Cricetulus griseus
Outline: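 CHO-K1 membranes with endogenous IRAP (4 × 10⁵ cells) in 50 mM Tris-HCl pH 7.4 buffer were preincubated 40 min at 37 °C with compound (10⁻⁹–10⁻⁵ M final) without chelators. [³H]AL-11 (3 nM final) was then added with EDTA/1,10-Phe (final 5 mM/100 μM) for 30 min at 37 °C. Unlabeled Ang IV defined nonspecific binding. Bound radioactivity was collected on BSA-soaked GF/B filters and β-counted. Runs were ≥2× in duplicate. IC50 came from nonlinear regression and Ki from Cheng–Prusoff using the [³H]AL-11 KD.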

[2] = Displacement of [3H]AL-11 from IRAP of CHO-K1 cell membrane preincubated for 40 mins in presence of 30 mM EDTA and 600 uM 1,10-Phenantrone after 30 mins by scintillation counting; format: cell membranes, Cricetulus griseus
Outline: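 Chelators EDTA (5 mM final) and 1,10-phenanthroline (100 μM final) were present both in the 40 min, 37 °C preincubation of CHO-K1 membranes (4 × 10⁵ cells, 50 mM Tris-HCl pH 7.4) with compound (10⁻⁹–10⁻⁵ M) and during the binding step. Binding was 30 min at 37 °C with 3 nM [³H]AL-11, with unlabeled Ang IV for nonspecific binding. Read-out was GF/B filtration and β-counting, ≥2 experiments in duplicate. IC50 came from nonlinear regression and Ki via Cheng–Prusoff.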

Aminopeptidase N, sequence (P15144 whole entry): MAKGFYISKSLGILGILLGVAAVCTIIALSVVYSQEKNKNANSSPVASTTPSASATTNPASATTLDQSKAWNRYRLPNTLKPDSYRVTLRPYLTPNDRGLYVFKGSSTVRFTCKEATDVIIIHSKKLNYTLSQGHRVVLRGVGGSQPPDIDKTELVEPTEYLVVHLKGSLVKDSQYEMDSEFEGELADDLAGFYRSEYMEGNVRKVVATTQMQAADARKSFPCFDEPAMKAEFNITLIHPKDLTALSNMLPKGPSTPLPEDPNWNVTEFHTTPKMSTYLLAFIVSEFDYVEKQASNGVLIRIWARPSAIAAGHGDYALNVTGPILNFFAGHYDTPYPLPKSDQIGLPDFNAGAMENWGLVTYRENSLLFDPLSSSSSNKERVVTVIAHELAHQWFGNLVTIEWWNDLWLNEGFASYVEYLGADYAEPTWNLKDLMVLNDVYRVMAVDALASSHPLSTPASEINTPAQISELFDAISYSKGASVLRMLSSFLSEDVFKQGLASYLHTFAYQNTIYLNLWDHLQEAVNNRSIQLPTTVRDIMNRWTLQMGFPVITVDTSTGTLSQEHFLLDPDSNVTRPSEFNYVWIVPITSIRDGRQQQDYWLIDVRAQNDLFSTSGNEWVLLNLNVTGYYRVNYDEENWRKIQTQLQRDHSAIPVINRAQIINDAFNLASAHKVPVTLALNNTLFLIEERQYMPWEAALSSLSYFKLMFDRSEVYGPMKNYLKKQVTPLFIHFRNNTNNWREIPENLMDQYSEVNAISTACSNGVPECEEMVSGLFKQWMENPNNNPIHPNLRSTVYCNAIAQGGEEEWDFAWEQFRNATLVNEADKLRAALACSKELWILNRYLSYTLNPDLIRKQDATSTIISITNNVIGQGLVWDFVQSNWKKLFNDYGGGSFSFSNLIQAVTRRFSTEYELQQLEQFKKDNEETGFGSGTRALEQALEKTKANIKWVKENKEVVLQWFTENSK

Ki (Aminopeptidase N) [µM] | Structure (SMILES) | Ki [1] [nM] | Ki [2] [nM]
> 100 | CN1C(=O)[C@@H](N)CCCC/C=C\C[C@@H](C(=O)NCc2ccccc2)NC(=O)[C@@H]1Cc1ccc(O)cc1 | – | –
– | N[C@H]1CCCC/C=C/C[C@@H](C(=O)NCc2ccccc2CC(=O)O)NC(=O)[C@H](Cc2ccc(O)cc2)NC1=O | 46.8 | 133
– | N[C@H]1CCCCCCC[C@@H](C(=O)NCc2ccccc2CC(=O)O)NC(=O)[C@H](Cc2ccc(O)cc2)NC1=O | 12.5 | 517
– | N[C@H]1CCCCCC[C@@H](C(=O)NCc2ccccc2CC(=O)O)NC(=O)[C@H](Cc2ccc(O)cc2)NC1=O | 28.9 | 631
– | N[C@H]1CC/C=C/CC[C@@H](C(=O)NCc2ccccc2CC(=O)O)NC(=O)[C@H](Cc2ccc(O)cc2)NC1=O | 36.8 | 450
– | N[C@H]1CC/C=C\CC[C@@H](C(=O)NCc2ccccc2CC(=O)O)NC(=O)[C@H](Cc2ccc(O)cc2)NC1=O | 24.8 | 568
– | N[C@H]1CC/C=C/CC[C@@H](C(=O)NCc2ccccc2CC(=O)O)NC(=O)C[C@H](Cc2ccc(O)cc2)NC1=O | 9.8 | 74.2
– | N[C@H]1CC/C=C/CC[C@@H](C(=O)NCc2ccccc2)NC(=O)[C@H](Cc2ccccc2)NC1=O | 719 | 3520
– | N[C@H]1CC/C=C\CC[C@@H](C(=O)NCc2ccccc2)NC(=O)[C@H](Cc2ccccc2)NC1=O | 287 | 3470
> 100 | CN1C(=O)[C@@H](N)CCCC/C=C/C[C@@H](C(=O)NCc2ccccc2)NC(=O)[C@@H]1Cc1ccc(O)cc1 | – | –
> 100 | CN1C(=O)[C@@H](N)CCC/C=C/CC[C@@H](C(=O)NCc2ccccc2)NC(=O)[C@@H]1Cc1ccc(O)cc1 | – | –
> 100 | CN1C(=O)[C@@H](N)CCC/C=C\CC[C@@H](C(=O)NCc2ccccc2)NC(=O)[C@@H]1Cc1ccc(O)cc1 | – | –
